Measurements taken from ChEMBL document CHEMBL1127411, “Chemical and biological evaluation of hydrolysis products of cyclophosphamide” (J Med Chem, 1994).
The source made the active and inactive calls. The calls are words filed in the database; no cut-off is given here.

Experiments:
[1] = Lethal dose was evaluated after single intraperitoneal injection in mice; format: toxicity, organism-based; conditions: mouse, in vivo, ip
In short: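 Male CD2F1 mice, 6–8 weeks old, two per dose group, single ip injection. Observed 28 days for lethality and clinical signs of toxicity; approximate LD₅₀ estimated from deaths.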

[2] = The half life at a physiological pH
[3] = The half life at a pH 1.2; conditions: buffer
[4] = Antitumor efficacy evaluated after single intraperitoneal dose of 68.1 mg/kg on consecutive days; NE = No effect; format: functional, organism-based; parameters: dose 68.1 mg/kg
In short: (§1)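 Male CD2F1 mice, six per group, inoculated ip with 10⁶ freshly harvested P388 cells in 0.2 mL phosphate-buffered saline. Test substance given ip either once on day 1 or daily on days 1–4; controls received solvent. Median survival time recorded per group; increase of life span expressed as percentage of control.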

[5] = Antitumor efficacy evaluated after single intraperitoneal dose of 215 mg/kg; NE = No effect; format: functional, organism-based; parameters: dose 215 mg/kg; in short: as §1
[6] = Antitumor efficacy evaluated after single dose of 316 mg/kg; NE = No effect; format: functional, organism-based; parameters: dose 316 mg/kg; in short: as §1
[7] = Antitumor efficacy evaluated after fractionated dose of 4*100 mg/kg; NE = No effect; format: functional, organism-based; in short: as §1

SMILES | LD50 [1] | half-life [2] | half-life [3] | Efficacy [4] | Efficacy [5] | Efficacy [6] | Efficacy [7]
O=P1(N(CCCl)CCCl)NCCCO1 (stereo not given) [CYCLOPHOSPHAMIDE ANHYDROUS] | 620 mg/kg | 158 h | 33.6 h |  |  |  | 
O=P(O)(O)OCCCNCCNCCCl | 700 mg/kg |  |  | inactive | inactive |  | 
NCCCOP(=O)(O)O | 1000 mg/kg |  |  |  |  |  | 
O=P1(O)OCCCNCCN1CCCl | 1000 mg/kg |  |  |  |  | inactive | inactive
